Holding throughout (type): functional
The test system of experiment [1] is Candida albicans. Put plainly: Antifungal activity against Candida albicans ATCC 10231 assessed as growth inhibition after 24 hrs by liquid dilution method. The note with it: ATCC 10231, 24 h. In short, it runs like this: (§1)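 Liquid (tube) dilution. Compounds and positive controls in DMSO at 11 concentrations from 0.98 upward. Each tube held 1 mL compound solution plus bacterial or fungal inoculum and sterile water. Incubated 24 h, then checked for turbidity; MIC is the lowest concentration without growth. Chlorothalonil, norfloxacin and fluconazole as standards.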

For experiment [2], the system named is Candida albicans. Kind of experiment: Fungicidal activity against Candida albicans ATCC 10231 after 18 to 24 hrs. The note with it: read-out: MFC99.9. The gist of the method:
(§2)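 After the liquid dilution MIC tubes, 0.1 mL from each tube spread on agar plates. Colonies counted after 18–24 h incubation at 35 °C. MBC taken as the lowest drug concentration killing 99.9% of the inoculum.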

Experiment [3] deals with Bacillus cereus. Put plainly: Antibacterial activity against Bacillus cereus ATCC 14579 assessed as growth inhibition after 24 hrs by liquid dilution method. The note with it: ATCC 14579, 24 h. The gist of the method: as §1
The test system of experiment [4] is Escherichia coli. Put plainly: Antibacterial activity against Escherichia coli ATCC 8099 assessed as growth inhibition after 24 hrs by liquid dilution method. The note with it: ATCC 8099, 24 h. The gist of the method: as §1
Experiment [5] deals with Staphylococcus aureus. Kind of experiment: Bactericidal activity against Staphylococcus aureus ATCC 6538 after 18 to 24 hrs. The note with it: read-out: MBC99.9. The gist of the method: as §2
Experiment [6] relates to Pseudomonas aeruginosa. Kind of experiment: Antibacterial activity against Pseudomonas aeruginosa ATCC 15442 assessed as growth inhibition after 24 hrs by liquid dilution method. The note with it: ATCC 15442, 24 h. The gist of the method:
as §1

Experiment [7] relates to Bacillus cereus. Put plainly: Antibacterial activity against Bacillus cereus ATCC 14579 assessed as growth inhibition at 1000 ug/mL after 24 hrs by disk diffusion assay. The note with it: ATCC 14579, 24 h, read-out: DIZ. The gist of the method:
(§3)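 Disk diffusion on nutrient agar, inoculum spread evenly. Disks of 6 mm Whatman No. 1 paper, dry-heat sterilized at 121 °C for 1 h, soaked in test compound at 1000 (micro)g/mL. Norfloxacin and chlorothalonil disks as positive controls, DMSO disks as negative control. Plates incubated 24 h at 37 °C. Inhibition zone diameter measured in mm.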
(In general: Agar diffusion results depend on both activity and mobility in agar.)

In experiment [8] the test system is Staphylococcus aureus. Kind of experiment: Antibacterial activity against Staphylococcus aureus ATCC 6538 assessed as growth inhibition after 24 hrs by liquid dilution method. The note with it: ATCC 6538, 24 h. The gist of the method:
as §1

The subject of experiment [9] is Staphylococcus aureus. Put plainly: Antibacterial activity against Staphylococcus aureus ATCC 6538 assessed as growth inhibition at 1000 ug/mL after 24 hrs by disk diffusion assay. The note with it: ATCC 6538, 24 h, read-out: DIZ. The gist of the method: as §3
The subject of experiment [10] is Escherichia coli. Kind of experiment: Antibacterial activity against Escherichia coli ATCC 8099 assessed as growth inhibition at 1000 ug/mL after 24 hrs by disk diffusion assay. The note with it: ATCC 8099, 24 h, read-out: DIZ. In short, it runs like this: as §3
Experiment [11] relates to Bacillus cereus. Put plainly: Bactericidal activity against Bacillus cereus ATCC 14579 after 18 to 24 hrs. The note with it: read-out: MBC99.9. In short, it runs like this:
as §2

Experiment [12] relates to Pseudomonas aeruginosa. Put plainly: Antibacterial activity against Pseudomonas aeruginosa ATCC 15442 assessed as growth inhibition at 1000 ug/mL after 24 hrs by disk diffusion assay. The note with it: ATCC 15442, 24 h, read-out: DIZ. The gist of the method: as §3
In experiment [13] the test system is Candida albicans. Kind of experiment: Antifungal activity against Candida albicans ATCC 10231 assessed as growth inhibition at 1000 ug/mL after 24 hrs by disk diffusion assay. The note with it: for zone of inhibition at 1000 µg/mL: ATCC 10231, 24 h, read-out: DIZ. In short, it runs like this: as §3

Consider 9 compounds from ChEMBL document CHEMBL2434951, “Synthesis and antimicrobial activity of polyhalobenzonitrile quinazolin-4(3H)-one derivatives” (2013).

By MIC is commonly meant the smallest concentration in the dilution series that meets the test's criterion for growth inhibition.

Each structure is given as a SMILES string. ≈ marks a conversion by molar mass, not a printed value. Calls of active or inactive are those of the source.

As to `OC(Cn1cncn1)(Cn1cncn1)c1ccc(F)cc1F` [FLUCONAZOLE], the MIC in the experiment on Candida albicans [1] is 2 µg/mL (≈ 6.53 µM). Also, in the experiment on Candida albicans [2], the MFC came out at 15.6 µg/mL (≈ 50.9 µM).
Consider `CCn1cc(C(=O)O)c(=O)c2cc(F)c(N3CCNCC3)cc21` [NORFLOXACIN], for which the MIC amounted to 0.6 µg/mL (≈ 1.88 µM) in the experiment on Bacillus cereus [3], 0.5 µg/mL (≈ 1.57 µM) with Escherichia coli [4], 0.7 µg/mL (≈ 2.19 µM) in the experiment with Pseudomonas aeruginosa [6] and 1.2 µg/mL (≈ 3.76 µM) in the experiment on Staphylococcus aureus [8]. For the same compound, the figures for the MBC in the experiment with Staphylococcus aureus [5] and in the experiment on Bacillus cereus [11] were 5.2 µg/mL (≈ 16.3 µM) and 6.5 µg/mL (≈ 20.4 µM), respectively. Moreover, the zone of inhibition at 1000 µg/mL in the experiment with Bacillus cereus [7] came to 18.6 mm; with Staphylococcus aureus [9], 17 mm; in the experiment with Escherichia coli [10] it was 20 mm; in the experiment with Pseudomonas aeruginosa [12] it was 16.8 mm; with Candida albicans [13] it was 21.8 mm.
On to `N#Cc1c(Cl)c(Cl)c(Cl)c(C#N)c1Cl` [CHLOROTHALONIL], for which the MIC with Bacillus cereus [3] was found to be 0.7 µg/mL (≈ 2.63 µM); in the experiment on Escherichia coli [4], 0.5 µg/mL (≈ 1.88 µM); in the experiment with Candida albicans [1], 0.7 µg/mL (≈ 2.63 µM); in the experiment on Pseudomonas aeruginosa [6] it was 1.7 µg/mL (≈ 6.39 µM); in the experiment on Staphylococcus aureus [8], 1.3 µg/mL (≈ 4.89 µM). Besides, the values for the MBC in the experiment with Staphylococcus aureus [5] and with Bacillus cereus [11] were 2 µg/mL (≈ 7.52 µM) and 1.7 µg/mL (≈ 6.39 µM), respectively. The zone of inhibition at 1000 µg/mL in the experiment with Bacillus cereus [7] stood at 15.5 mm; with Staphylococcus aureus [9], 14 mm; in the experiment with Escherichia coli [10], 18.5 mm; in the experiment with Pseudomonas aeruginosa [12], 15.8 mm; in the experiment on Candida albicans [13], 17 mm. For the same compound, in the experiment with Candida albicans [2], the MFC came to 7.8 µg/mL (≈ 29.3 µM).
For `N#Cc1c(Cl)c(Cl)c(Nc2ccc(Nc3ccc(F)cc3)c3c(=O)[nH]cnc23)c(C#N)c1Cl`, the MIC with Bacillus cereus [3] worked out at 0.7 µg/mL (≈ 1.4 µM); with Escherichia coli [4], 6.5 µg/mL (≈ 13 µM); with Candida albicans [1], 1.7 µg/mL (≈ 3.4 µM); in the experiment on Pseudomonas aeruginosa [6], 1.7 µg/mL (≈ 3.4 µM); in the experiment on Staphylococcus aureus [8], 0.8 µg/mL (≈ 1.6 µM). Further, the MBC in the experiment with Staphylococcus aureus [5] and in the experiment on Bacillus cereus [11] was 6.5 µg/mL (≈ 13 µM) each time. The zone of inhibition at 1000 µg/mL in the experiment on Bacillus cereus [7] was 18 mm; in the experiment with Staphylococcus aureus [9], 11.5 mm; in the experiment with Escherichia coli [10], 9 mm; in the experiment on Pseudomonas aeruginosa [12], 11 mm; in the experiment on Candida albicans [13], 10.5 mm. The MFC in the experiment on Candida albicans [2] is 52.1 µg/mL (≈ 104 µM).
For `Cc1ccc(N)c(Nc2ccc([N+](=O)[O-])c3nc[nH]c(=O)c23)c1`, the MIC in the experiment with Bacillus cereus [3] came to 20.8 µg/mL (≈ 66.8 µM); with Escherichia coli [4], 20.8 µg/mL (≈ 66.8 µM); with Pseudomonas aeruginosa [6] it was 20.8 µg/mL (≈ 66.8 µM); with Staphylococcus aureus [8], 10.4 µg/mL (≈ 33.4 µM). For the same compound, the zone of inhibition at 1000 µg/mL worked out at 15 mm with Bacillus cereus [7]; 5.3 mm in the experiment on Staphylococcus aureus [9]; 14.7 mm in the experiment on Escherichia coli [10]; 16.8 mm with Pseudomonas aeruginosa [12]; 13.5 mm with Candida albicans [13].
As to `N#Cc1c(Cl)c(Cl)c(Nc2ccc(Nc3cccc(Cl)c3)c3c(=O)[nH]cnc23)c(C#N)c1Cl`, the MIC in the experiment on Bacillus cereus [3] stood at 0.5 µg/mL (≈ 0.969 µM); in the experiment on Escherichia coli [4] it was 7.8 µg/mL (≈ 15.1 µM); in the experiment on Candida albicans [1], 1.7 µg/mL (≈ 3.29 µM); in the experiment with Pseudomonas aeruginosa [6], 20.8 µg/mL (≈ 40.3 µM); with Staphylococcus aureus [8] it was 0.7 µg/mL (≈ 1.36 µM). In addition, the MBC in the experiment on Staphylococcus aureus [5] was 31.3 µg/mL (≈ 60.6 µM); in the experiment with Bacillus cereus [11] it was 41.7 µg/mL (≈ 80.8 µM). Besides, the zone of inhibition at 1000 µg/mL with Bacillus cereus [7] was found to be 9 mm; in the experiment on Staphylococcus aureus [9], 8.5 mm; with Escherichia coli [10] it was 9 mm; in the experiment on Pseudomonas aeruginosa [12], 8.7 mm; with Candida albicans [13] it was 9 mm. Also, the MFC with Candida albicans [2] turned out to be 31.3 µg/mL (≈ 60.6 µM).
On to `N#Cc1c(Cl)c(Cl)c(Nc2ccc(N3CCCCC3)c3c(=O)[nH]cnc23)c(C#N)c1Cl`, for which the MIC with Bacillus cereus [3] was 0.5 µg/mL (≈ 1.06 µM); in the experiment with Escherichia coli [4] it was 1 µg/mL (≈ 2.11 µM); in the experiment on Candida albicans [1], 2.6 µg/mL (≈ 5.49 µM); in the experiment on Pseudomonas aeruginosa [6], 1.3 µg/mL (≈ 2.74 µM); in the experiment with Staphylococcus aureus [8] it was 0.7 µg/mL (≈ 1.48 µM). In addition, the MBC in the experiment with Staphylococcus aureus [5] amounted to 4.6 µg/mL (≈ 9.71 µM); in the experiment with Bacillus cereus [11], 6.5 µg/mL (≈ 13.7 µM). Also, the zone of inhibition at 1000 µg/mL was 15 mm with Bacillus cereus [7], 9.7 mm with Staphylococcus aureus [9], 9 mm in the experiment on Escherichia coli [10] and 8.7 mm with Pseudomonas aeruginosa [12]. In addition, in the experiment with Candida albicans [13], the “diameter of the inhibition zone (DIZ)” value is “inactive”. The MFC with Candida albicans [2] stood at 41.7 µg/mL (≈ 88 µM).
As to `CN(C)c1ccc(Nc2c(Cl)c(Cl)c(C#N)c(Cl)c2C#N)c2nc[nH]c(=O)c12`, the MIC is 0.8 µg/mL (≈ 1.84 µM) with Bacillus cereus [3]; 1.3 µg/mL (≈ 3 µM) in the experiment on Escherichia coli [4]; 0.5 µg/mL (≈ 1.15 µM) with Candida albicans [1]; 2 µg/mL (≈ 4.61 µM) in the experiment on Pseudomonas aeruginosa [6]; 3.3 µg/mL (≈ 7.61 µM) in the experiment on Staphylococcus aureus [8]. Besides, the MBC with Staphylococcus aureus [5] came out at 2.6 µg/mL (≈ 6 µM); with Bacillus cereus [11], 3.3 µg/mL (≈ 7.61 µM). Further, the zone of inhibition at 1000 µg/mL turned out to be 18 mm in the experiment on Bacillus cereus [7]; 14.3 mm in the experiment with Staphylococcus aureus [9]; 19 mm in the experiment with Escherichia coli [10]; 15 mm in the experiment on Pseudomonas aeruginosa [12]; 15.5 mm in the experiment with Candida albicans [13]. Also, the MFC in the experiment with Candida albicans [2] worked out at 7.8 µg/mL (≈ 18 µM).
Take `Cc1cc(C)cc(Nc2ccc(Nc3c(Cl)c(Cl)c(C#N)c(Cl)c3C#N)c3nc[nH]c(=O)c23)c1`: the MIC worked out at 0.7 µg/mL (≈ 1.37 µM) with Bacillus cereus [3]; 7.8 µg/mL (≈ 15.3 µM) in the experiment with Escherichia coli [4]; 5.2 µg/mL (≈ 10.2 µM) in the experiment with Candida albicans [1]; 20.8 µg/mL (≈ 40.8 µM) with Pseudomonas aeruginosa [6]; 0.8 µg/mL (≈ 1.57 µM) with Staphylococcus aureus [8]. Besides, the MBC with Staphylococcus aureus [5] and with Bacillus cereus [11] was 31.3 µg/mL (≈ 61.4 µM) throughout. Besides, the zone of inhibition at 1000 µg/mL was 10.3 mm with Bacillus cereus [7]; 10 mm in the experiment on Staphylococcus aureus [9]; 11.5 mm in the experiment with Escherichia coli [10]; 10 mm in the experiment on Pseudomonas aeruginosa [12]; 7 mm in the experiment with Candida albicans [13]. The MFC in the experiment with Candida albicans [2] is 52.1 µg/mL (≈ 102 µM).
